Measurements taken from ChEMBL document CHEMBL3774315, “Discovery of new low-molecular-weight p53-Mdmx disruptors and their anti-cancer activities” (Bioorg Med Chem, 2016).
The source made the active and inactive calls. No cut-off for these calls is given here.

Key:
[1] = test system: MCF7; assay: Upregulation of Mdm2 in human MCF7 cells after 24 hrs by Western blot analysis; assay type: functional, cell-based
Method in brief: (§1)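 MCF-7 cells plated at 1.0 × 10^6 per 60-mm dish, grown 24 h, washed and given fresh medium for another 24 h. Treated with compound or 0.1% DMSO for 24 or 48 h. Floating and adherent cells lysed in Tris/NaCl/EDTA/EGTA/NP-40 buffer with Na3VO4, NaF, DTT, PMSF and protease inhibitors. 10 µg protein separated by SDS-PAGE, probed with primary antibodies at 1:1000, detected by ECL chemiluminescence.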

[2] = test system: MCF7; assay: Upregulation of p53 in human MCF7 cells after 24 hrs by Western blot analysis; assay type: functional, cell-based; method in brief: as §1
[3] = test system: MCF7; assay: Increase in p53 expression in human MCF7 cells nuclei after 24 hrs by DAPI staining based immunofluorescence microscopy; assay type: functional, cell-based
Method in brief: (§2)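 Cells seeded at 3.0 × 10^4/mL in chamber slides and grown 24 h, then exposed to 10 µM sample for a further 24 h. Fixed in 3% paraformaldehyde (25 °C, 30 min), permeabilized with 0.05% Triton X-100 and blocked with 3% BSA. Stained with anti-p53 (1:50, overnight, 4 °C) and an Alexa 488 secondary (1:200, 30 min). Nuclei counterstained with DAPI; examined by fluorescence/confocal microscopy.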

[4] = test system: IMR-32; assay: Increase in p53 expression in human IMR32 cells nuclei after 24 hrs by DAPI staining based immunofluorescence microscopy; assay type: functional, cell-based; method in brief: as §2
[5] = test system: MCF7; assay: Upregulation of p21 in human MCF7 cells after 24 hrs by Western blot analysis; assay type: functional, cell-based; method in brief: as §1
[6] = target: Cellular tumor antigen p53/Peptidyl-prolyl cis-trans isomerase D (Homo sapiens, UniProt P04637+Q08752); assay: Inhibition of Flag-tagged p53/GST-tagged PPID (unknown origin) expressed in Escherichia coli BL21 after 1 hr by ELISA microplate reader method
Sequence of Cellular tumor antigen p53/Peptidyl-prolyl cis-trans isomerase D (P04637 whole entry): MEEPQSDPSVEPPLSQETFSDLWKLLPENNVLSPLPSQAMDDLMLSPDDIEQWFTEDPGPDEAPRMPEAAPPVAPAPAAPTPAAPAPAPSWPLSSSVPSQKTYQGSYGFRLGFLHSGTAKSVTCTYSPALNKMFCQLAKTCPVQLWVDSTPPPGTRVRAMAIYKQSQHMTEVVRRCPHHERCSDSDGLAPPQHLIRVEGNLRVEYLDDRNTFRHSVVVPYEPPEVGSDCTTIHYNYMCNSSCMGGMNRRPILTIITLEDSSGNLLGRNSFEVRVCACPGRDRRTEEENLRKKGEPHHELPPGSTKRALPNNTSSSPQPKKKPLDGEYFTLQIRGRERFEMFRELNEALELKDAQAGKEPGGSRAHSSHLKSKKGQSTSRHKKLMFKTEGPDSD
Sequence of Cellular tumor antigen p53/Peptidyl-prolyl cis-trans isomerase D (Q08752 whole entry): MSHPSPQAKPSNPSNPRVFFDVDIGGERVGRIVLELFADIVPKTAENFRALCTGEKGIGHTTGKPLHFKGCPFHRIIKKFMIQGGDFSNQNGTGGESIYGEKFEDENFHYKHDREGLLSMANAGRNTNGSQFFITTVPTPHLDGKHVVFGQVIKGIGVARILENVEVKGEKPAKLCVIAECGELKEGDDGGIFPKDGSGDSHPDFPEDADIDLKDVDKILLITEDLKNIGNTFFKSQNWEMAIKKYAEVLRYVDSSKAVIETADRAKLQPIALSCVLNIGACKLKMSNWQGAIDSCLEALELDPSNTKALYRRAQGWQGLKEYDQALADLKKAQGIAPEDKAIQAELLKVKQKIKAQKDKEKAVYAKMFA

[7] = target: Cellular tumor antigen p53/Death-associated protein kinase 1 (Homo sapiens, UniProt P04637+P53355); assay: Inhibition of Flag-tagged p53/GST-tagged DAPK1 (unknown origin) expressed in Escherichia coli BL21 after 1 hr by ELISA microplate reader method
Sequence of Cellular tumor antigen p53/Death-associated protein kinase 1 (P04637 whole entry): as the sequence (P04637 whole entry) above
Sequence of Cellular tumor antigen p53/Death-associated protein kinase 1 (P53355 whole entry): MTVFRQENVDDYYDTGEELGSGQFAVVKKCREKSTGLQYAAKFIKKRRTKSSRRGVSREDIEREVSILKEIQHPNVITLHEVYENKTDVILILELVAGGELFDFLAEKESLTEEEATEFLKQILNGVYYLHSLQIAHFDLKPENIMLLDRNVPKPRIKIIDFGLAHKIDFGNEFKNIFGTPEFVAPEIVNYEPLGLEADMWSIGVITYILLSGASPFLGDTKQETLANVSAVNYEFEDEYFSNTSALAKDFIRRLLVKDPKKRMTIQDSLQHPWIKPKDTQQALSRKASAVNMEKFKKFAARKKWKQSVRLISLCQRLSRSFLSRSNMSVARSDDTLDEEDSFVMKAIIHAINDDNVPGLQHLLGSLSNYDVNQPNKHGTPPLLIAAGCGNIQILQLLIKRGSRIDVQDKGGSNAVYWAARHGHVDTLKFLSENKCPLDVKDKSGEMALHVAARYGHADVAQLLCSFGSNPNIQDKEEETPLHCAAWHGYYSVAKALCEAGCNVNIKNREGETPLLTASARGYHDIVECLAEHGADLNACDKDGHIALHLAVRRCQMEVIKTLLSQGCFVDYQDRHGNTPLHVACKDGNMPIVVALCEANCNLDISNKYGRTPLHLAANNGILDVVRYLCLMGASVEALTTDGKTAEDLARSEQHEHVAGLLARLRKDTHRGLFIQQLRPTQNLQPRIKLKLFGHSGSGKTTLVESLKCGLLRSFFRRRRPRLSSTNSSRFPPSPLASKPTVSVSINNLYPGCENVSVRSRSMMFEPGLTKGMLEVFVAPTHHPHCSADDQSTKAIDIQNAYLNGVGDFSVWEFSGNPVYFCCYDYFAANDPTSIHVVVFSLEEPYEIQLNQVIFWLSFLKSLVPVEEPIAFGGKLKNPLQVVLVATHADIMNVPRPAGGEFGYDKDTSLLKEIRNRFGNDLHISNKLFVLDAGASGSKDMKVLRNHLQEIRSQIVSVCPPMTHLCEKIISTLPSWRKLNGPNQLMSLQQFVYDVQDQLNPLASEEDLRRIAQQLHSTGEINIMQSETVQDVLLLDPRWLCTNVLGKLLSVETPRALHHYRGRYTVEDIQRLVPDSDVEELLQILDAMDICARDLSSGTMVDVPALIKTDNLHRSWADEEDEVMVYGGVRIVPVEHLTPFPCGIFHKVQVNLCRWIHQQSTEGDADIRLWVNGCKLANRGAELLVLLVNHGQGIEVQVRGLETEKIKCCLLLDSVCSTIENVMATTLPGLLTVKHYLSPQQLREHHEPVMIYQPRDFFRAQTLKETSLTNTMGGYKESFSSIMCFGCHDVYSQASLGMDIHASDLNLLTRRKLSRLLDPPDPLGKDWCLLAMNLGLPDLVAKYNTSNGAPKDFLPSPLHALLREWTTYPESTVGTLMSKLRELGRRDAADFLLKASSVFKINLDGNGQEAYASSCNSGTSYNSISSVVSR

[8] = target: Tumour suppressor p53/oncoprotein Mdm2 (Homo sapiens, UniProt P04637+Q00987); assay: Inhibition of Flag-tagged p53/GST-tagged Mdm2 (unknown origin) expressed in Escherichia coli BL21 after 1 hr by ELISA microplate reader method
Sequence of Tumour suppressor p53/oncoprotein Mdm2 (P04637 whole entry): as the sequence (P04637 whole entry) above
Sequence of Tumour suppressor p53/oncoprotein Mdm2 (Q00987 whole entry): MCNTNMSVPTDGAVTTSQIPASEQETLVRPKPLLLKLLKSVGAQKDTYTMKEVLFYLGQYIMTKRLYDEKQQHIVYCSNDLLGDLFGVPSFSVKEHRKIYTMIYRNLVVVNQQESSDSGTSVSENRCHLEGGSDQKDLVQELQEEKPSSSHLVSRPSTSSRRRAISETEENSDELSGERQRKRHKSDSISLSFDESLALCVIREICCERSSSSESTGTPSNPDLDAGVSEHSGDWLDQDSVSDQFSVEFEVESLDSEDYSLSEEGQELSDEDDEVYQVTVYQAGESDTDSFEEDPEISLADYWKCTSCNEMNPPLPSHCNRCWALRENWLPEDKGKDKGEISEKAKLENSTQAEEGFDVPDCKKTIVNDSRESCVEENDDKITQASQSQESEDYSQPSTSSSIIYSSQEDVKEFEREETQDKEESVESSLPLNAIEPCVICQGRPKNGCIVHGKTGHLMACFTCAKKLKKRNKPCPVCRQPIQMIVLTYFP

[9] = target: Tumour suppressor protein p53/Mdm4 (Homo sapiens, UniProt O15151+P04637); assay: Inhibition of Flag-tagged p53/GST-tagged Mdmx (unknown origin) expressed in Escherichia coli BL21 after 1 hr by ELISA microplate reader method
Sequence of Tumour suppressor protein p53/Mdm4 (P04637 whole entry): as the sequence (P04637 whole entry) above
Sequence of Tumour suppressor protein p53/Mdm4 (O15151 whole entry): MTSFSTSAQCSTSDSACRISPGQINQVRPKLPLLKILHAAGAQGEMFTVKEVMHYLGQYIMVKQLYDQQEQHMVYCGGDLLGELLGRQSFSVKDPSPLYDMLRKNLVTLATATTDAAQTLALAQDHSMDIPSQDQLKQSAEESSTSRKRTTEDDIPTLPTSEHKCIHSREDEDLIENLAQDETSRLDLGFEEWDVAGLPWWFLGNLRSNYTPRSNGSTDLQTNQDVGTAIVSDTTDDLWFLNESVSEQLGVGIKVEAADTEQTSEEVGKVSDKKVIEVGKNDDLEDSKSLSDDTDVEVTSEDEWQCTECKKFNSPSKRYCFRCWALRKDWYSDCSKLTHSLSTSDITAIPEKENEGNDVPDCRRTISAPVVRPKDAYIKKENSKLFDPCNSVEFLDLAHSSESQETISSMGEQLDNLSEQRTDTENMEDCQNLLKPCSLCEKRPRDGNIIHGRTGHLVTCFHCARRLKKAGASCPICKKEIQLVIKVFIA

[10] = test system: MCF7; assay: Cytotoxicity against human MCF7 cells expressing WT p53 and Mdmx assessed as growth inhibition after 48 hrs by crystal violet staining based spectrophotometry; assay type: functional, cell-based
Method in brief: (§3)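 Cells seeded at 2 × 10^4 per well and held 24 h at 37 °C in 5% CO2. Serial dilutions (0, 10, 15, 20, 25 or 30 µM) then added for 48 h. Cells stained 15 min with crystal violet (0.75% dye, 0.25% NaCl, 1.75% formaldehyde, 50% EtOH) and read at 600 nm. Viability is expressed as percent of untreated control.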

[11] = test system: MDA-MB-468; assay: Cytotoxicity against human MDA-MB-468 cells expressing mutant p53 assessed as growth inhibition after 48 hrs by crystal violet staining based spectrophotometry; assay type: functional, cell-based; method in brief: as §3
[12] = test system: A-431; assay: Cytotoxicity against human A431 cells expressing mutant p53 assessed as growth inhibition after 48 hrs by crystal violet staining based spectrophotometry; assay type: functional, cell-based; method in brief: as §3
[13] = test system: HCT-116; assay: Cytotoxicity against human HCT116 cells expressing WT p53 and Mdmx assessed as growth inhibition after 48 hrs by crystal violet staining based spectrophotometry; assay type: functional, cell-based; method in brief: as §3
[14] = test system: A-427; assay: Cytotoxicity against human A427 cells expressing WT p53 and Mdmx assessed as growth inhibition after 48 hrs by crystal violet staining based spectrophotometry; assay type: functional, cell-based; method in brief: as §3
[15] = test system: Mus musculus; assay: Induction of apoptosis in human HCT116 cells xenografted nude BALB/c mouse tumors at 100 to 150 mg/kg/day, po administered every other day until day 38 and measured on day 40 by TUNEL assay; assay type: functional, organism-based; settings: HCT-116
Method in brief: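 Tumor sections from orally dosed HCT116-xenograft nude mice underwent TUNEL staining, performed by an outside service. TUNEL-positive cells were counted as a percentage of all cells over eight fields at ×20 magnification.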

[16] = Cytotoxicity against human TIG7 cells expressing wild-type p53 assessed as growth inhibition after 48 hrs by crystal violet staining based spectrophotometry; settings: tig7, 48 h
[17] = test system: Mus musculus; assay: Induction of apoptosis in human HCT116 cells xenografted nude BALB/c mouse tumors assessed as upregulation of caspase-3 protein expression at 150 mg/kg/day, po administered every other day until day 38 and measured on day 40 by Western blot analysis; assay type: functional, organism-based; settings: HCT-116
Method in brief: (§4)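 Tumors excised at day 40 from orally dosed HCT116-xenograft nude mice, frozen in liquid nitrogen, ground and suspended in lysis buffer, then spun at 15,000 × g at 4 °C. 10 µg protein (measured by BCA) run on SDS-PAGE, blotted to PVDF and probed for p53, Mdm2, p21 and cleaved caspase 3 (1:1000) or full-length caspase 3 (3:1000). ECL detection.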

[18] = test system: Mus musculus; assay: Upregulation of p53 protein expression in human HCT116 cells xenografted nude BALB/c mouse tumors at 150 mg/kg/day, po administered every other day until day 38 and measured on day 40 by Western blot analysis; assay type: functional, organism-based; settings: HCT-116; method in brief: as §4
[19] = test system: Mus musculus; assay: Upregulation of Mdm2 protein expression in human HCT116 cells xenografted nude BALB/c mouse tumors at 150 mg/kg/day, po administered every other day until day 38 and measured on day 40 by Western blot analysis; assay type: functional, organism-based; settings: HCT-116; method in brief: as §4
[20] = test system: Mus musculus; assay: Upregulation of p21 protein expression in human HCT116 cells xenografted nude BALB/c mouse tumors at 150 mg/kg/day, po administered every other day until day 38 and measured on day 40 by Western blot analysis; assay type: functional, organism-based; settings: HCT-116; method in brief: as §4
[21] = test system: Mus musculus; assay: Toxicity in human HCT116 cells xenografted nude BALB/c mouse assessed as body weight loss at 100 mg/kg/day, po administered every other day until day 38 and measured on day 40; assay type: organism-based, HCT-116; settings: in vivo
Method in brief: (§5)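 HCT116 cells (1.5 × 10^6 per 100 µL Matrigel) injected s.c. into the backs of 6-week-old female BALB/c-nu/nu mice. Once tumors reached 70–143 mm3, compound (2.0 or 3.0 mg/200 µL) or vehicle (0.1% Tween 80, 200 µL) was given orally every other day until day 38. n = 6 or 9 treated, 7 control. Tumor length, width and body weight were monitored. Activity is mean treated tumor volume as a percentage of control.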

[22] = Antitumor activity against human HCT116 cells xenografted in nude BALB/c mouse assessed as decrease in tumor growth at 100 mg/kg/day, po administered every other day until day 38 and measured on day 40; assay type: functional; settings: HCT-116, po
Method in brief: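 Female BALB/c-nu/nu mice, 6 weeks old, given HCT116 cells (1.5 × 10^6 in 100 µL Matrigel) subcutaneously in the back. Once tumours reached 70–143 mm3, drug (2.0 mg/200 µL) or vehicle (0.1% Tween 80, 200 µL) was given orally every other day to day 38. Tumour length/width and body weight were tracked. Result expressed as mean treated tumour volume as % of control mean.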

[23] = test system: Mus musculus; assay: Toxicity in human HCT116 cells xenografted nude BALB/c mouse assessed as body weight loss at 150 mg/kg/day, po administered every other day until day 38 and measured on day 40; assay type: organism-based, HCT-116; settings: in vivo; method in brief: as §5

| SMILES | IC50 [6] [µM] | IC50 [7] [µM] | IC50 [8] [µM] | IC50 [9] [µM] | other results |
| --- | --- | --- | --- | --- | --- |
| COc1ccc(C2=N[C@@H](c3ccc(Cl)cc3)[C@@H](c3ccc(Cl)cc3)N2C(=O)N2CCNC(=O)C2)c(OC(C)C)c1 | – | – | – | – | Activity [1]: Active; Activity [2]: Active; Activity [3]: Active; Activity [4]: Active; Activity [5]: Active |
| O=C(Nc1ccccc1S)c1ccccc1 | > 25 | > 25 | > 25 | 7.2 | – |
| CC(C)C(=O)Nc1ccccc1S | > 25 | > 25 | > 25 | 6.3 | growth inhibition (GI) [10]: Active; growth inhibition (GI) [11]: Active; growth inhibition (GI) [12]: Active; growth inhibition (GI) [13]: Active; growth inhibition (GI) [14]: Active |
| CC(C)C(=O)Nc1ccccc1O | > 25 | > 25 | > 25 | > 25 | – |
| CC(C)C(=O)Nc1ccccc1OC(=O)C(C)C | > 25 | > 25 | > 25 | > 25 | – |
| O=C(Nc1ccccc1S)c1ccc(Cl)cc1 | > 25 | > 25 | 18.4 | 3.4 | – |
| O=C(Nc1ccccc1S)c1ccc(Cl)nc1 | > 25 | > 25 | 15.3 | 8.9 | – |
| CC(C)C(=O)Nc1ccccc1SC(=O)C(C)C | > 25 | > 25 | 13.1 | 1.5 | Activity [15]: Dose-dependent effect; growth inhibition (GI) [10]: Dose-dependent effect; Activity [16]: Toxic; Activity [17]: Active; Activity [1]: Dose-dependent effect; Activity [18]: Active; growth inhibition (GI) [11]: Active; Activity [19]: Active; Activity [20]: Active; Activity [21]: Non-toxic; Activity [2]: Dose-dependent effect; Activity [3]: Active; growth inhibition (GI) [12]: Active; growth inhibition (GI) [13]: Dose-dependent effect; T/C % at 100 mg/kg/day [22]: 49%; growth inhibition (GI) [14]: Dose-dependent effect; Activity [23]: Non-toxic; Activity [4]: Active; Activity [5]: Dose-dependent effect |
| CCCCCCCC(=O)Nc1ccccc1S | > 25 | > 25 | > 25 | > 25 | – |
| CC(C)C(=O)Sc1ccccc1NC(=O)c1ccccc1 | > 25 | > 25 | 14.6 | 4.6 | – |
